Experiment [1] addresses T1, WD repeat-containing protein 5 (Homo sapiens, UniProt P61964). The experiment is described as follows: Inhibition of WDR5 in human HEK293T cells assessed as reduction in WDR5-MYC interaction at 5 uM incubated for 24 hrs by immunoprecipitation analysis. The conditions noted are these: HEK-293T. In kind it is cell-based. The method, boiled down: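 Intact HEK293 cells (WDR5-FLAG/c-MYC-HA) at ~70% confluence, PBS-washed, treated 24 h with 5 μM compound in OptiMEM; lysates α-FLAG immunoprecipitated overnight at 4 °C, MYC co-precipitation immunoblotted, input blotted for MYC levels; normalized to vehicle; minimum two biological repeats.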

In experiment [2] the target is T1, WD repeat-containing protein 5. The experiment is described as follows: Binding affinity to recombinant human His/FLAG-tagged WDR5 (22 to 334 residues) expressed in Escherichia coli expression system using FITC-AHx-SEEEIDVVSV as substrate by fluorescence polarization assay. A general note: In fluorescence polarisation assays a small probe gives low polarisation when free and higher when bound to something large.

Experiment [3] shares this target. The experiment is described as follows: Inhibition of N-terminal FLAG-tagged human full-length WDR5 expressed in HEK293T cells harboring human C-terminal HA-tagged c-MYC assessed as reduction in WDR5-MYC interaction at 50 uM by immunoprecipitation analysis. The conditions noted are these: HEK-293T.
For experiment [4] the target is unchanged. In words: Inhibition of N-terminal FLAG-tagged human full-length WDR5 expressed in HEK293T cells harboring human C-terminal HA-tagged c-MYC assessed as reduction in MYC recruitment ZFPM1 binding site at 20 uM incubated for 10 hrs by chromatin immunoprecipitation analysis. The class given is cell-based. The conditions noted are these: HEK-293T. The method, boiled down:
(§1)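 HEK293 cells expressing HA-MYC and GFP grown to ~70% confluence, PBS-washed, treated 10 h in OptiMEM. Crosslinked 1% formaldehyde 10 min at room temperature, quenched with 125 mM glycine. Sonicated chromatin, α-HA ChIP; qPCR percent input against a 30-fold dilution of decrosslinked chromatin. One-tailed t-test; minimum three independent biological repeats.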

For experiment [5] the target is unchanged. The experiment is described as follows: Inhibition of N-terminal FLAG-tagged human full-length WDR5 expressed in HEK293T cells harboring human C-terminal HA-tagged c-MYC assessed as reduction in MYC recruitment […] binding site at 20 uM incubated for 10 hrs by chromatin immunoprecipitation analysis. The conditions noted are these: HEK-293T. In kind it is cell-based. The procedure, abridged: as §1

The target is the same in experiment [6]. The experiment is described as follows: Inhibition of N-terminal FLAG-tagged human full-length WDR5 expressed in HEK293T cells harboring human C-terminal HA-tagged c-MYC assessed as reduction in MYC recruitment RPS14 binding site at 20 uM incubated for 10 hrs by chromatin immunoprecipitation analysis. In kind it is cell-based. Particulars: HEK-293T. The procedure, abridged:
as §1

The target of experiment [7] is MLL1-ASH2L/RbBP5/WDR5/DPY30 (Homo sapiens) (UniProt P61964+Q03164+Q9UBL3+Q15291+Q9C005). The experiment is described as follows: Inhibition of MLL1/WDR5/RBBP5/ASH2L/DPY30 complex (unknown origin) assessed as reduction in histone methyltransferase activity. In kind it is protein assay.
The target of experiment [8] is T1, WD repeat-containing protein 5. In words: Inhibition of N-terminal FLAG-tagged human full-length WDR5 expressed in HEK293T cells harboring human C-terminal HA-tagged c-MYC assessed as reduction in MYC recruitment C7orf40 binding site at 20 uM incubated for 10 hrs by chromatin immunoprecipitation analysis. In kind it is cell-based. The conditions noted are these: HEK-293T. The method, boiled down:
as §1

Experiment [9] has the same target. The experiment is described as follows: Inhibition of N-terminal FLAG-tagged human full-length WDR5 expressed in HEK293T cells harboring human C-terminal HA-tagged c-MYC assessed as reduction in MYC recruitment RNPS1 binding site at 20 uM incubated for 10 hrs by chromatin immunoprecipitation analysis. In kind it is cell-based. Particulars: HEK-293T. The procedure, abridged:
as §1

Experiment [10] shares this target. In words: Inhibition of N-terminal FLAG-tagged human full-length WDR5 expressed in HEK293T cells harboring human C-terminal HA-tagged c-MYC assessed as reduction in MYC recruitment RPL5 binding site at 20 uM incubated for 10 hrs by chromatin immunoprecipitation analysis. Particulars: HEK-293T. In kind it is cell-based. The procedure, abridged: as §1

Activity calls are given as the source filed them. No cut-off for these calls is given here.

As a reminder, the Kd is the equilibrium constant for the complex coming apart. For `O=S(=O)(Nc1cn(C2CCCC2)cn1)c1cc(Br)cc(Cl)c1O`, the inhibition result in experiment [1] and in [3] was “Active” in each case. In experiment [2], the Kd turned out to be 0.4 µM.

On to `O=S(=O)(Nc1cn(CC2CCCO2)cn1)c1cc(Br)cc(Cl)c1O` (configuration not stated), for which the Kd in experiment [2] is 8 µM.

With `O=S(=O)(Nc1cn(CC2CC2)cn1)c1cc(Br)cc(Cl)c1O`, the Kd in experiment [2] is 2.1 µM.

`CS(=O)(=O)c1nc(NS(=O)(=O)c2cc(Br)cc(Cl)c2O)cn1C1CCCC1`: the inhibition result in experiment [4] and in [5] was “inactive” in each case. Further, the inhibition result in experiment [1], in experiment [6], in experiment [7], in [8], in experiment [3] and in [9] was “Active” throughout. Moreover, the inhibition result in [10] is “Active”.

Consider `O=S(=O)(Nc1cn(C(C2CC2)C2CC2)cn1)c1cc(Br)cc(Cl)c1O`, for which the Kd in [2] stood at 1.2 µM.

Turning to `O=S(=O)(Nc1cn(C2CCNC2)cn1)c1cc(Br)cc(Cl)c1O` (configuration not stated), the equilibrium dissociation constant (Kd) in experiment [2] came out at 11 µM.

Turning to `CCOC(=O)c1nc(NS(=O)(=O)c2cc(Br)cc(Cl)c2O)cn1C1CCCC1`, the inhibition result in [1], in experiment [7] and in [3] was “Active” throughout.

For the compound `O=S(=O)(Nc1nc2ccccc2s1)c1cc(Br)cc(Cl)c1O`, the Kd in experiment [2] was found to be 32 µM.

As for `O=C(c1nc(NS(=O)(=O)c2cc(Br)cc(Cl)c2O)cn1C1CCCC1)N1CCC(C2CCCN2)CC1` (configuration not stated), the Kd in experiment [2] came out at 5 µM.

As for `O=S(=O)(Nc1cnn(C2CCCC2)c1)c1cc(Br)cc(Cl)c1O`, in [1], the inhibition result is “inactive”. Also, the inhibition entry in [7] and in [3] was “Active” throughout.

Take `CNC(=O)c1nc(NS(=O)(=O)c2cc(Br)cc(Cl)c2O)cn1C1CCCC1`: the inhibition result in [1], in [7] and in experiment [3] was “Active” each time.

(Values after ChEMBL document CHEMBL4602700, “Discovery of WD Repeat-Containing Protein 5 (WDR5)-MYC Inhibitors Using Fragment-Based Methods and Structure-Based Design” (J Med Chem, 2020).)
